{"data": "Measurements collected from several papers", "target": "Mitogen-activated protein kinase kinase kinase 20 (MAP3K20, Homo sapiens, UniProt Q9NYL2)", "note": "Protocols differ between the studies behind these lines."}
{"SMILES": "c1nc2c(Nc3ccc4c(c3)OCCO4)nc(Nc3ccc4c(c3)OCCO4)nc2[nH]1", "assay": "enzyme activity, inhibitor", "conditions": "10 µM", "endpoint": "activity vs control", "result": "76%"}
{"SMILES": "CC1=C(C#N)C(c2ccc3c(c2)c(NC(=O)c2ccccc2C)nn3C)C(C#N)=C(C)N1", "assay": "cell-free assay, competition with immobilised ligand", "conditions": "1 µM", "endpoint": "remaining binding", "result": "100%"}
{"SMILES": "N#CCCc1ccc2c(c1)-c1[nH]c3ccc([N+](=O)[O-])cc3c1CC(=O)N2", "assay": "cell-free assay", "conditions": "0.5 µM", "endpoint": "remaining signal", "result": "88.6%"}
{"SMILES": "CCCCN(CCCC)C(=O)CN1C[C@H](c2cc(OC)c3c(c2)OCO3)[C@@H](C(=O)O)[C@@H]1CC(C)(C)CCC", "assay": "cell-free assay, competition with immobilised ligand", "conditions": "1 µM", "endpoint": "remaining binding", "result": "85.2%"}
{"SMILES": "CC(C)(O)[C@H]1CC[C@H](Nc2ccc3ncc(-c4cccc(C(F)(F)F)c4)n3n2)CC1", "assay": "enzyme activity, inhibitor", "conditions": "1 µM", "endpoint": "remaining activity", "result": "75.7%"}
{"SMILES": "Cc1sc(C(=O)NC2COC2)cc1-n1cc(NC(=O)Nc2c(F)cccc2Cl)cn1", "assay": "enzyme activity, inhibitor", "conditions": "10 µM", "endpoint": "remaining activity", "result": "89.9%"}
{"SMILES": "Cc1c(C(=O)O)cc(-c2ccc(C3CCNCC3)cc2)c2ccc(-c3ccc(C(F)(F)F)cc3)cc12", "assay": "binding, competition with immobilised ligand", "conditions": "1 µM", "endpoint": "remaining binding", "result": "100%"}
{"SMILES": "CNC(=O)c1cc2c(Oc3ccc(NC(=O)C4(C(=O)Nc5ccc(F)cc5)CC4)cc3)ccnc2cc1OC", "assay": "enzyme activity, inhibitor, radiometric", "conditions": "1 µM", "endpoint": "inhibition", "result": "82%"}
{"SMILES": "Cn1c2c(c3ccc(Cl)c(Cl)c31)C(C#N)C(C)(C)NC2=O (centres unmarked)", "assay": "thermal stability, DSF", "conditions": "10 µM", "endpoint": "ΔTm", "result": "0.4 °C"}
{"SMILES": "COc1cc(Cl)c(C(=O)N[C@@H](CN[C@H]2CC[C@@H](N)CC2)Cc2ccc(C#N)cc2)cc1-c1ccc(CN[C@H](C)c2ccc(C)cc2)o1", "assay": "enzyme activity, inhibitor", "conditions": "1 µM", "endpoint": "remaining activity", "result": "97%"}
{"SMILES": "COc1cc2c(N3CCN(C(=O)Nc4ccc(OC(C)C)cc4)CC3)ncnc2cc1OCCCN1CCCCC1", "assay": "cell-free assay", "conditions": "0.5 µM", "endpoint": "remaining signal", "result": "99.7%"}
{"SMILES": "Nc1ncnc2occ(-c3ccc(NC(=O)Nc4cc(C(F)(F)F)ccc4F)cc3)c12", "assay": "cell-free assay, inhibitor", "conditions": "20 µM", "endpoint": "remaining signal", "result": "0.15%"}
{"SMILES": "Cn1c2c(c3ccccc31)C(C#N)C(C)(C)NC2=O (centres unmarked)", "assay": "thermal stability, DSF", "conditions": "10 µM", "endpoint": "ΔTm", "result": "-0.3 °C"}
{"SMILES": "CC(C)(C)c1nc(-c2cccc(NS(=O)(=O)c3c(F)cccc3F)c2F)c(-c2ccnc(N)n2)s1", "assay": "enzyme activity, inhibitor, radiometric", "conditions": "1 µM", "endpoint": "remaining activity", "result": "101%"}
{"SMILES": "CCN1CCC2(CC1)NC(=O)c1c(c3ccc(Cl)c(Cl)c3n1C)C2C#N (racemic)", "assay": "thermal stability, DSF", "conditions": "10 µM", "endpoint": "ΔTm", "result": "-0.3 °C"}
{"SMILES": "c1ccc(CNc2nc(N3CCOc4ccccc43)nc3c2CCCC3)cc1", "assay": "target engagement in cells, inhibitor, chemoproteomics", "conditions": "20 mM", "endpoint": "inhibition", "result": "-6.3%"}
{"SMILES": "CC(=O)N1CCC(c2ccc(C(=O)NC(=N)N)cc2C(F)(F)F)CC1", "assay": "cell-free assay, competition with immobilised ligand", "conditions": "1 µM", "endpoint": "remaining binding", "result": "100%"}
{"SMILES": "COc1cc2ncnc(Nc3ccc(F)c(Cl)c3)c2cc1OCCCN1CCOCC1", "assay": "cell-free assay", "conditions": "0.5 µM", "endpoint": "remaining signal", "result": "96.2%"}
{"SMILES": "O=C(NC[C@@H]1[C@H]2CN(C(=O)OCc3cc(C(F)(F)F)cc(C(F)(F)F)c3)C[C@@H]12)c1ccc2[nH]nnc2c1", "assay": "cell-free assay, competition with immobilised ligand", "conditions": "1 µM", "endpoint": "remaining binding", "result": "86%"}
{"SMILES": "Cn1c2c(Cl)c(Cl)ccc2c2cc(N)[nH]c(=O)c21", "assay": "thermal stability, DSF", "conditions": "10 µM", "endpoint": "ΔTm", "result": "0.6 °C"}
{"SMILES": "CCCOc1ccc([C@H]2[C@H](C(=O)O)[C@@H](c3ccc4c(c3)OCO4)CN2CC(=O)Nc2c(CC)cccc2CC)cc1", "assay": "cell-free assay, competition with immobilised ligand", "conditions": "1 µM", "endpoint": "remaining binding", "result": "90%"}
{"SMILES": "Cc1ccc(C(=O)Nc2ccc(CN3CCN(C)CC3)c(C(F)(F)F)c2)cc1C#Cc1cnc2cccnn12", "assay": "enzyme activity, inhibitor", "conditions": "23.5 nM", "endpoint": "remaining activity", "result": "2.9%"}
{"SMILES": "CO[C@H]1CC[C@H](CNc2ccc(S(=O)(=O)NC(=O)c3ccc(N4CCN(CC5=C(c6ccc(Cl)cc6)CC(C)(C)CC5)CC4)cc3Oc3cnc4[nH]ccc4c3)cc2[N+](=O)[O-])CC1", "assay": "cell-free assay, competition with immobilised ligand", "conditions": "1 µM", "endpoint": "remaining binding", "result": "100%"}
{"SMILES": "CC1(C)NC(=O)c2[nH]c3c(Cl)c(Cl)ccc3c2C1C#N (centres unmarked)", "assay": "thermal stability, DSF", "conditions": "10 µM", "endpoint": "ΔTm", "result": "0.6 °C"}
{"SMILES": "CN(c1ccnc(CNc2nc(Nc3ccc4c(c3)CC(=O)N4)ncc2C(F)(F)F)n1)S(C)(=O)=O", "assay": "cell-free assay, competition with immobilised ligand", "conditions": "1 µM", "endpoint": "remaining binding", "result": "100%"}
{"SMILES": "Cn1c2c(Cl)c(Cl)ccc2c2cc[nH]c(=O)c21", "assay": "thermal stability, DSF", "conditions": "10 µM", "endpoint": "ΔTm", "result": "-0.2 °C"}
